The structures appear in SMILES notation.

Assay [1] addresses T1, α-amylase (Homo sapiens, UniProt P04746).
T1 sequence (P04746 16-511): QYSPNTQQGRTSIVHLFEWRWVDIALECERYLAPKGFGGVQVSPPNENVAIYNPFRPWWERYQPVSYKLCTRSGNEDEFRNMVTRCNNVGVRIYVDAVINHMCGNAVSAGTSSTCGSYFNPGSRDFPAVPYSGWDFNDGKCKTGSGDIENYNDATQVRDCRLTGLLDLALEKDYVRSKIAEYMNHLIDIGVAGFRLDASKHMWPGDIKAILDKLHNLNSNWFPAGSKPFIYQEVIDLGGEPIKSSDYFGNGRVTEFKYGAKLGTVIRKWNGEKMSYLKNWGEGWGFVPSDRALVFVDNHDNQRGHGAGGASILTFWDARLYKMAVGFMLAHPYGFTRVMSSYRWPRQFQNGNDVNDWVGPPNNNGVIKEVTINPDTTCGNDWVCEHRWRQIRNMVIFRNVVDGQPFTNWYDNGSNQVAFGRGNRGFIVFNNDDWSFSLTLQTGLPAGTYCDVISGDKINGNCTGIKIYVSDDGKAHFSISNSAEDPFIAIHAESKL
Briefly: In vitro α-amylase inhibitory activity. It is filed as biochemical. In outline:
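Labtest amylase substrate (diluted 1:1 in water) added; first read at 620 nm after 8 min. Final read after another 5 min at 37 °C. Inhibition calculated from the change between initial and final absorbance relative to control; IC50 from standard curve.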

Assay [2] has as its target collagenase. Put plainly: Anti-proteases assay. It is filed as biochemical. Particulars: mean of two determinations ± SD. In outline:
(§1)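 Enzyme preincubated with test compound (5−75 μg/mL) for 15 min at 37 °C, then 1% casein substrate added for 30 min at 37 °C. Reaction stopped with 5% trichloroacetic acid and centrifuged (12,000 rpm, 15 min). Filtrate absorbance read at 280 nm. Percent inhibition taken against control; IC50 from standard curve. Protease inhibitor cocktail was the positive control.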

In assay [3] the test system is LoVo cells. Briefly: Cytotoxicity assay. It counts as cell-based. Particulars: Homo sapiens, 24 h; for viability at 200 µg/mL: read-out: % of Viable cells, LoVo cell line of CRC; for IC50: read-out: IC50 LoVo cell line of CRC. The procedure, abridged: (§2)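 Cells exposed 24 h at 37 °C in 5% CO2 to test compound (final 25, 50, 75, 100, 200, 400 μg/mL) in DMEM with 10% FBS. Lactate dehydrogenase released into supernatant measured by end-point assay, OD 550 nm. Viability expressed as percent of medium-only control; 0.1% Triton X-100 was the positive control. Single-point viability at 200 μg/mL, mean ± SD (n = 2). IC50 from viability-versus-concentration plot.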

The target in assay [4] is T2, hsPLA2-G-X (Homo sapiens, UniProt O15496).
T2 sequence (O15496 43-165): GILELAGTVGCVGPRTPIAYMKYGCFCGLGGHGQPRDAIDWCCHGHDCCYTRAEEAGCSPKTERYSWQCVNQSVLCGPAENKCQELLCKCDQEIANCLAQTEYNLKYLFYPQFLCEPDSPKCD
Briefly: Anti-phospholipases colorimetric assay, hsPLA2-G-X. It is filed as biochemical. In outline: (§3)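 Test compound solutions (5−50 μg/mL) mixed with hsPLA2 solution (20 μg/mL, stock) and held 20 min at room temperature. Substrate added: 3.5 mM lecithin, 10 mM CaCl2, 3 mM sodium taurodeoxycholate, 100 mM NaCl, 0.055 mM phenol red, pH 7.6. Hydrolysis followed at 558 nm for 5 min. Percent inhibition taken against a no-compound control; IC50 from standard calibration curves.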

For assay [5], the target named is xanthine oxidoreductase (Bos taurus, UniProt P80457). Put plainly: In vitro xanthine oxidoreductase inhibitory activity. It counts as biochemical.
Chain of xanthine oxidoreductase (P80457 2-1332 limits assumed): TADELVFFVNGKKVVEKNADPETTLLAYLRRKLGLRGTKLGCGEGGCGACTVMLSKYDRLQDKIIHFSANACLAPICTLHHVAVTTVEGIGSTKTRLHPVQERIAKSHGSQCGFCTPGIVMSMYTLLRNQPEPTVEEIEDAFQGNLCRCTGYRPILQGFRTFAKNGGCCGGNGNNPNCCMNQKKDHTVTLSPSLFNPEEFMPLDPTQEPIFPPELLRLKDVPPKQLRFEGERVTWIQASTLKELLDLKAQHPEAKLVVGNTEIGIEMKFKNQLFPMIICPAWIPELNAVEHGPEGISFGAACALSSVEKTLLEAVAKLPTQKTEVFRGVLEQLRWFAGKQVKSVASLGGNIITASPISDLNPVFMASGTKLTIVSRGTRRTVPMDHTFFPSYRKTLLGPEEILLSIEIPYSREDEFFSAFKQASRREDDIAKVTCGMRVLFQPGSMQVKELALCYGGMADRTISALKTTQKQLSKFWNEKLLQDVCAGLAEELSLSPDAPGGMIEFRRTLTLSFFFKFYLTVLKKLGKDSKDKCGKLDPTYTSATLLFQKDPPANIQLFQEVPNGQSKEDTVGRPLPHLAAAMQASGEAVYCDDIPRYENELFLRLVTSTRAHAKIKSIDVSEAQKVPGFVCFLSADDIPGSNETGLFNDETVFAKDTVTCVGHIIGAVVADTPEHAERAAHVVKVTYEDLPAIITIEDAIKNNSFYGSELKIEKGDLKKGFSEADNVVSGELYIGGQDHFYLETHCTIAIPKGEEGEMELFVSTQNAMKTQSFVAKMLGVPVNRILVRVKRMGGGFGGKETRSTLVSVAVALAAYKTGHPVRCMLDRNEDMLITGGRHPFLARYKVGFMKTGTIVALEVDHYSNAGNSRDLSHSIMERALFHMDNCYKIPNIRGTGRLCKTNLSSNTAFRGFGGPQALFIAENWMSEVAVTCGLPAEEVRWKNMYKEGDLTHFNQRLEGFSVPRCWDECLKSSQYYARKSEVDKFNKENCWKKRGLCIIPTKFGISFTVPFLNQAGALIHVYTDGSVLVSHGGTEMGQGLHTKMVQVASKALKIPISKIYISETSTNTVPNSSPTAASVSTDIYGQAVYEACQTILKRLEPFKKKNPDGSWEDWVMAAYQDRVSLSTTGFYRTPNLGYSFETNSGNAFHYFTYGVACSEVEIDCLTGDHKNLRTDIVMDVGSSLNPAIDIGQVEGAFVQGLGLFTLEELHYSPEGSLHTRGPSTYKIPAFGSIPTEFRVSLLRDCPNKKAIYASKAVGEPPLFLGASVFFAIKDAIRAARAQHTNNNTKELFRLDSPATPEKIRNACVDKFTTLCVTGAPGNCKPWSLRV
Assay [6] concerns the target α-glucosidase (Saccharomyces cerevisiae, UniProt P53341). Briefly: In vitro α-glucosidase inhibitory activity. It is filed as biochemical, Saccharomyces cereviseae.
In assay [7] the target is cathepsin-B (Homo sapiens, UniProt P07858). Put plainly: Anti-proteases assay. It is filed as biochemical. In outline: as §1
For assay [8], the system named is HCT-116 cells. Put plainly: Cytotoxicity assay. It is filed as cell-based. The note with it: Homo sapiens, HCT-116, 24 h, read-out: IC50 HCT-116 cell line of CRC. The procedure, abridged: as §2
Assay [9] has as its target T3, hsPLA2-G-V (Homo sapiens, UniProt P39877).
T3 sequence (P39877 21-138): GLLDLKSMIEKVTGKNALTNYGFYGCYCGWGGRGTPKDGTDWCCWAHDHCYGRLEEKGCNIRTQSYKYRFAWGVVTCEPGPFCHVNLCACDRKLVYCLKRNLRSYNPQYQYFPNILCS
Briefly: Anti-phospholipases colorimetric assay, hsPLA2-G-V. It is filed as biochemical. In outline: as §3

For assay [10], the target named is T4, hsPLA2-G-IIA (Homo sapiens, UniProt P14555).
T4 sequence (P14555 21-144): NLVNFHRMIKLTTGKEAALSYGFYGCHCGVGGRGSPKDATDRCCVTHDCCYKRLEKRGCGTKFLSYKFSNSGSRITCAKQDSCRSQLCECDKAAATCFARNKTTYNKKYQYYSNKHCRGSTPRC
Put plainly: Anti-phospholipases colorimetric assay, hsPLA2-G-IIA. It counts as biochemical.

Assay [11] deals with T5, trypsin (Bos taurus, UniProt P00760).
T5 sequence (P00760 24-246): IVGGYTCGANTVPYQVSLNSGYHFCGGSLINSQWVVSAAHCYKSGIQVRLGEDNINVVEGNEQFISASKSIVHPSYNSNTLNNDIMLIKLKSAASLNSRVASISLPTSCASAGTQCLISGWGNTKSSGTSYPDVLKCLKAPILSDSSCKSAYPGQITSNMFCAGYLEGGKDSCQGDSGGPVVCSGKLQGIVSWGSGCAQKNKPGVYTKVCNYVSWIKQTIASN
Put plainly: Anti-proteases assay. It counts as biochemical. The procedure, abridged: as §1

The target in assay [12] is thrombin (Homo sapiens, UniProt P00734). Put plainly: Anti-proteases assay. It counts as biochemical.

Chain of α-glucosidase (P53341 whole entry): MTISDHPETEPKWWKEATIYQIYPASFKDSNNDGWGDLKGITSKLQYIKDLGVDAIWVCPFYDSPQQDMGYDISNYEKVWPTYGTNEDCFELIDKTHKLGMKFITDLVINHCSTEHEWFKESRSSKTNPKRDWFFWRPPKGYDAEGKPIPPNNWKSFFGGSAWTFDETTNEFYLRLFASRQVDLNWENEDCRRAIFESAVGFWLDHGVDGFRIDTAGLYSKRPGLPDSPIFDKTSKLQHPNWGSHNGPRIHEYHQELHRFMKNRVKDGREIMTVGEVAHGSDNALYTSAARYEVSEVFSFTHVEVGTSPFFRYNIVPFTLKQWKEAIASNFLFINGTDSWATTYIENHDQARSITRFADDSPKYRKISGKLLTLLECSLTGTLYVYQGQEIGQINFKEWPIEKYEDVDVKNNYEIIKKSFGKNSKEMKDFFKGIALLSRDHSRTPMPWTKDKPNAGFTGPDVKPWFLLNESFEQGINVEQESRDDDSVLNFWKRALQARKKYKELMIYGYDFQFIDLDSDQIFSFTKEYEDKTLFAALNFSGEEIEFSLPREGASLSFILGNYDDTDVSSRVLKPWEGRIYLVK

For `Cc1nc2ccc(Br)cc2c(=O)n1/N=C/c1ccc(C(=O)O)cc1` [Compound 3b, (E)-4-[(6-Bromo-2-methyl-4-oxo-4H-quinazolin-3-ylimino)methyl]benzoic acid], half-maximal inhibition in assay [1] (IC50) required 264 ± 11 µM.

With `COc1cc(/C=N/n2c(C)nc3ccc(C)cc3c2=O)cc([N+](=O)[O-])c1O` [Compound 3d, (E)-3-[(4-Hydroxy-3-methoxy-5-nitrobenzylidene)amino]-2,6-dimethylquinazolin-4(3H)-one], the “mean IC50 against Collagenase” value in [2] worked out at 57.83 ± 2.69 µg/mL. In addition, in assay [3], the viability at 200 µg/mL came to 90.5 ± 3.54%. Further, the IC50 in [1] amounted to 375 ± 11.5 µM; in assay [4], 21.4 ± 2.31 µM.

For `COc1ccc2cc(/C=N/n3c(C)nc4ccc(Br)cc4c3=O)ccc2c1` [Compound 3f, (E)-6-Bromo-3-[((6-methoxynaphthalen-2-yl)methylene)amino]-2-methylquinazolin-4(3H)-one], the viability at 200 µg/mL in assay [3] was found to be 58 ± 4.24%. For the same molecule, the IC50 was 7.34 ± 0.33 µM in assay [5], 12.4 ± 0.83 µM in assay [6], 310 ± 10 µM in assay [1] and 132 µM in [7].

Consider `COc1cc(/C=N/n2c(C)nc3ccc(Br)cc3c2=O)ccc1O` [Compound 3g, (E)-6-Bromo-3-[(4-hydroxy-3-methoxybenzylidene)amino]-2-methyl-3H-quinazolin-4-one], for which the viability at 200 µg/mL in assay [3] is 16.8 ± 0.35%. Further, the IC50 in assay [3] is 206 ± 7.29 µM; in assay [8], 285 ± 9.11 µM; in assay [4] it was 14.5 ± 0.92 µM; in assay [9], 22.3 ± 0.92 µM.

With `COc1cc(/C=N/n2c(C)nc3ccc(Br)cc3c2=O)ccc1OCc1ccc(Cl)cc1` [Compound 5, (E)-6-Bromo-3-{[4-(4-chlorobenzyloxy)-3-methoxybenzylidene]amino}-2-methyl-3H-quinazolin-4-one], the IC50 in [6] came out at 13.7 ± 1.41 µM; in assay [1], 358 ± 4.95 µM.

As for `Cc1nc2ccc(Cl)cc2c(=O)n1NC(=O)CCl` [Compound 7b, 2-Chloro-N-(6-chloro-2-methyl-4-oxo-4H-quinazolin-3-yl)acetamide], the IC50 in [10] was 127 ± 2.12 µM; in assay [7], 31.5 µM.

For the molecule `Cc1nc2ccc(Cl)cc2c(=O)n1NC1=NC(=O)CS1` [Compound 8, 6-Chloro-2-methyl-3-(4-oxo-4,5-dihydrothiazol-2-ylamino)-3H-quinazolin-4-one], the IC50 in [11] was 1780 nM; in assay [3] it was 319 ± 11.4 µM; in [12], 729 nM; in [8], 449 ± 11.5 µM. Also, the viability at 200 µg/mL in [3] is 13.5 ± 0.71%.

The molecule `O=c1c2ccccc2[nH]c(=S)n1-c1ccccc1` [Compound 9, 2-Mercapto-3-phenyl-3H-quinazolin-4-one] had an IC50 in [9] of 151 ± 2.12 µM.

For `Cc1nc2ccccc2c(=O)n1NC(=O)CSc1nc2ccccc2c(=O)n1-c1ccccc1` [Compound 10, N-(2-Methyl-4-oxo-4H-quinazolin-3-yl)-2-(4-oxo-3-phenyl-3,4-dihydroquinazolin-2-ylsulfanyl)acetamide], the viability at 200 µg/mL in assay [3] worked out at 22 ± 1.41%. The IC50 in [3] is 273 ± 9.04 µM; in assay [10], 13.8 ± 2.12 µM; in assay [8], 230 ± 9.04 µM; in [9], 14.7 ± 0.42 µM.

In [1], `COc1cc(NCC(=O)Nn2c(C)nc3ccc(Cl)cc3c2=O)cc(OC)c1OC` [Compound 12, N-(6-Chloro-2-methyl-4-oxo-4H-quinazolin-3-yl)-2-(3,4,5-trimethoxyphenylamino)acetamide] had an IC50 of 401 ± 6.36 µM.

In turn, `O=c1c(O)c(-c2ccc(O)c(O)c2)oc2cc(O)cc(O)c12` [Quercetin, quercetin, reference compound] came in with an IC50 in assay [1] of 407 ± 2.83 µM.

The values above are taken from PMC9178606 (ACS Omega, 2022).
